Data on 13 compounds can be found in paper PMC9303924 (Proceedings of the National Academy of Sciences of the …, 2022).

Test [1] relates to McpA/TlpA receptor chimeras in SQR9Δ8mcp. In words: Chemotaxis of McpA receptor chimera strains compared. It counts as cell-based, Bacillus velezensis SQR9. As to conditions: strains with chimeras McpA_distal (M1) and McpA_proximal (M2). The method, boiled down:
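Chimeric receptors (McpA or TlpA LBD modules swapped) integrated at amyE of SQR9Δ8mcp; strains grown at 30 °C in low-salt LB. Microfluidic SlipChip run with 13 parallel units as duplicates: channels BSA-coated (10 mg/mL, 5 min); compound, cells and buffer in top, middle and bottom wells; 30 min in the dark. Cells counted by fluorescence microscopy; I30 = Ne/(Ne+Nc); attraction when above 0.6.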

Test [2] addresses T1, McpA-LBD (A36-L277) (Bacillus velezensis, UniProt A7Z835).
T1 sequence (A7Z835 36-277): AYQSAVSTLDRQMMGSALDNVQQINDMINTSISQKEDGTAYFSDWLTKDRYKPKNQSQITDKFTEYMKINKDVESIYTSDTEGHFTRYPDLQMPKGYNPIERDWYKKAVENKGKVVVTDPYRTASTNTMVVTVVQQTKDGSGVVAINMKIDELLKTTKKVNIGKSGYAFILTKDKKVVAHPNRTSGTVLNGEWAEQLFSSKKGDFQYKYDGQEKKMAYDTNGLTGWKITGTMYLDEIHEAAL
Kind of test: Biolayer interferometry. It counts as binding, Bacillus velezensis SQR9. (In general: Biolayer interferometry detects binding as a change in optical thickness at a sensor tip.)

The target of test [3] is T1, McpA-LBD (A36-L277). Kind of test: Surface plasmon resonance. The class given is binding, Bacillus velezensis SQR9. The conditions noted are these: SPR, compounds at 200 μM and 2 mM.
Test [4] relates to McpA-LBD. The conditions noted are these: cited from earlier work.
Test [5] deals with McpA-LBD. The conditions noted are these: cited from earlier work. The source holds these as a separate data set.

Usually Kd stands for the concentration at which binding is half-saturated.

“Also recorded” adds a separate entry of the source. Read-outs that look alike come from different tables or passages of the source.

Consider `O=C(O)CC(O)C(=O)O` (stereo not shown) [Malic acid], for which the “McpA-LBD module on which chemotaxis relies” value (from here on “McpA-LBD module”) in test [1] is on record as “sensed by the membrane-proximal module”. Consider `C[C@H](O)[C@@H](O)[C@@H](O)[C@H](O)C=O` [Fucose], for which, in test [2] (BLI), the “interaction with McpA-LBD observed” value is on record as “interaction; also recorded: directly bound”. The “binding to McpA-LBD” value in test [3] was “binding for all ligands, except for serine and fucose”. Take `N[C@@H](CC(=O)O)C(=O)O` [Aspartic acid]: in test [1], the “McpA-LBD module” value is given as “sensed by the membrane-proximal module”. In test [4], the “direct binding to McpA-LBD” value was “direct binding”. On to `O=C(O)C(=O)O` [Oxalic acid], for which the “McpA-LBD module” value in test [1] was “sensed by the membrane-proximal module”.

Take `O=C[C@H](O)[C@@H](O)[C@@H](O)[C@H](O)CO` [Galactose]: in test [5], the “direct binding to McpA-LBD” value is “no direct binding”.

`N[C@@H](CCC(=O)O)C(=O)O` [Glutamic acid]: the “McpA-LBD module” value in test [1] was “sensed by the membrane-proximal module”.

For `O=C(O)CCC(=O)O` [Succinic acid], the “McpA-LBD module” value in test [1] was “sensed by the membrane-proximal module”. As for `O=C[C@H](O)[C@H](O)[C@H](O)CO` [Ribose], the “interaction with McpA-LBD observed” value in test [2] (BLI) is reported as “interaction; also recorded: directly bound”. This compound displayed a Kd in test [2] (BLI, McpA-LBD (A36-L277), 25 °C, 1:1 binding model) of 1.94 µM. As for `O=C(O)CC(O)(CC(=O)O)C(=O)O` [Citric acid], in test [1], the “McpA-LBD module” value was “sensed by the membrane-proximal module”. In test [4], the “direct binding to McpA-LBD” value is on record as “direct binding”. `OC[C@@H](O)[C@@H](O)[C@@H](O)CO` [Ribitol] yielded a Kd in test [2] of 4.36 µM. Moreover, the “interaction with McpA-LBD observed” value in test [2] (BLI) is listed as “interaction; also recorded: directly bound”. `N[C@@H](Cc1ccc(O)cc1)C(=O)O` [Tyrosine]: in test [2] (BLI), the “interaction with McpA-LBD observed” value is on record as “interaction”. The “McpA-LBD module” value in test [1] is given as “sensed by the membrane-proximal module”. `N[C@@H](CO)C(=O)O` [Serine]: the “binding to McpA-LBD” value in test [3] was “binding for all ligands, except for serine and fucose”. Take `OC[C@H]1OC(O)[C@@H](O)[C@@H](O)[C@@H]1O` (stereo partly shown) [Mannose]: in test [2] (BLI), the “interaction with McpA-LBD observed” value is reported as “interaction”.
